Source: ChEMBL document CHEMBL1125052, “Synthesis and in vitro LTD4 antagonist activity of bicyclic and monocyclic cyclopentylurethane and cyclopentylacetamide N-arylsulfonyl amides” (J Med Chem, 1990)

System: not listed separately
Assay: Partition coefficient (logP)
Format: physicochemical
Conditions: octanol/water

Row | Structure (SMILES) | logP
1 | Cn1ccc2ccccc21 | 2.72
2 | c1ccc2[nH]cnc2c1 [BENZIMIDAZOLE] | 1.2
3 | c1ccc2[nH]ncc2c1 [INDAZOLE] | 1.82
4 | c1ccc2[nH]nnc2c1 [BENZOTRIAZOLE] | 1.34
5 | c1ccc2sccc2c1 [BENZOTHIOPHENE] | 3.09

Molecular target: T1, Cysteinyl leukotriene receptor 1 (Cavia porcellus) (UniProt Q2NNR5)
T1 sequence (whole entry): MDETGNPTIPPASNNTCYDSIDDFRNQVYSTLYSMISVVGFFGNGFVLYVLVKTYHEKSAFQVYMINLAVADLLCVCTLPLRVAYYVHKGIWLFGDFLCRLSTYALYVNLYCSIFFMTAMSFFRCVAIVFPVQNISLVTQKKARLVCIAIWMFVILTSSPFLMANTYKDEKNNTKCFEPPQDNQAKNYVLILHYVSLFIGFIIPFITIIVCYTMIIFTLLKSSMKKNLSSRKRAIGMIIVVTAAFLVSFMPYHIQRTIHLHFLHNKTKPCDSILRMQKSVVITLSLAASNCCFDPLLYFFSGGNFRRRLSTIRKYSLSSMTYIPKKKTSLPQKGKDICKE
Assay: Negative logarithm of molar dissociation constant on guinea pig trachea at Cysteinyl leukotriene D4 receptor, when LTE4 is used as agonist
Format: functional
Conditions: not given
Method in brief: (§1)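 Guinea pig tracheal spirals, each trachea split into two sections for paired experiments, in 10-mL baths of modified Krebs' buffer at 37 °C gassed with 95% O2/5% CO2. Resting tension was 2 g, with 60 min stabilization. Responses were expressed relative to carbachol (30 μM). Test compound was preincubated 30 min before cumulative LTE4 log-increment curves; paired controls received vehicle. EC50 was obtained by linear regression and KB = [antagonist]/(dose ratio − 1).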

Row | Structure (SMILES) | pKB
6 | COc1cc(C(=O)NS(=O)(=O)c2ccccc2)ccc1COc1cccc(NC(=O)OC2CCCC2)c1 | 7.14
7 | COc1cc(C(=O)NS(=O)(=O)c2ccccc2Cl)ccc1Cc1csc2ccc(NC(=O)CC3CCCC3)cc12 | 9.6
8 | COc1cc(C(=O)NS(=O)(=O)c2ccccc2)ccc1CN1CCOc2ccc(NC(=O)CC3CCCC3)cc21 | 9.1
9 | COc1cc(C(=O)NS(=O)(=O)c2ccccc2C)ccc1Cc1csc2ccc(NC(=O)CC3CCCC3)cc12 | 9.25
10 | COc1cc(C(=O)NS(=O)(=O)c2ccccc2)ccc1CN1CCOc2ccc(NC(=O)OC3CCCC3)cc21 | 9.02
11 | COc1cc(C(=O)NS(=O)(=O)c2ccccc2)ccc1CN1CCc2ccc(NC(=O)CC3CCCC3)cc21 | 9.11
12 | COc1cc(C(=O)NS(=O)(=O)c2ccccc2)ccc1Cn1nnc2ccc(NC(=O)CC3CCCC3)cc21 | 9.86
13 | COc1cc(C(=O)NS(=O)(=O)c2ccccc2)ccc1Cc1csc2ccc(NC(=O)OC3CCCC3)cc12 | 9.31
14 | CNc1ccc(NC(=O)OC2CCCC2)cc1C(=O)Cc1ccc(C(=O)NS(=O)(=O)c2ccccc2C)cc1OC | 9.07
15 | COc1cc(C(=O)NS(=O)(=O)c2ccccc2)ccc1Cn1cnc2ccc(NC(=O)CC3CCCC3)cc21 | 9.22
16 | COc1cc(C(=O)NS(=O)(=O)c2ccccc2)ccc1Cn1cnc2ccc(NC(=O)OC3CCCC3)cc21 | 9.2

Molecular target: T1, Cysteinyl leukotriene receptor 1 (Cavia porcellus)
Assay: Negative logarithm of molar dissociation constant on guinea pig trachea at LTD4 receptor, when LTE4 is used as agonist
Format: functional
Conditions: not given
Method in brief: as §1

Row | Structure (SMILES) | pKB
17 | COc1cc(C(=O)NS(=O)(=O)c2ccccc2C)ccc1CN1CCOc2ccc(NC(=O)CC3CCCC3)cc21 | 9.68
18 | COc1cc(C(=O)NS(=O)(=O)c2ccccc2)ccc1Cc1nn(C)c2ccc(NC(=O)OC3CCCC3)cc12 | 10.3

System: not listed separately
Assay: Antagonist activity was determined
Format: functional
Conditions: not given
Method in brief: as §1

Row | Structure (SMILES) | pA2
19 | COc1cc(C(=O)NS(=O)(=O)c2ccccc2)ccc1Cn1ncc2ccc(NC(=O)OC3CCCC3)cc21 [ICI-198615] | 10.1
